According to ChEMBL document CHEMBL4316599, “Synthesis, in vitro and in vivo biological evaluation of substituted 3-(5-imidazo[2,1-b]thiazolylmethylene)-2-indolinones as new potent anticancer agents” (Eur J Med Chem, 2019):

Legend:
Leukemia cell = test: Cytotoxicity against human leukemia cells after 48 hrs by SRB assay; format: functional
Procedure, shortened: (§1)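 NCI-60 screen: single-dose pass at 10^-5 M, then a five-concentration assay from 10^-9 to 10^-4 M (highest 100 μM). Exposure was 48 h under standard NCI protocols. GI50, TGI and LC50 were derived per cell line and averaged by subpanel. Repeated tests are the mean of two experiments.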

Melanoma cell line = test: Cytotoxicity against human melanoma cells after 48 hrs by SRB assay; format: functional; settings: for CC50: read-out: LC50 (the source's name); procedure, shortened: as §1
NSCLC = test: Cytotoxicity against human NSCLC cells after 48 hrs by SRB assay; format: functional; procedure, shortened: as §1
Breast carcinoma cell = test: Cytotoxicity against human breast cancer cells after 48 hrs by SRB assay; format: functional; procedure, shortened: as §1
Prostatic carcinoma cell = test: Cytotoxicity against human prostate cancer cells after 48 hrs by SRB assay; format: functional; procedure, shortened: as §1
CNS carcinoma cell = test: Cytotoxicity against human CNS cancer cells after 48 hrs by SRB assay; format: functional; settings: for CC50: read-out: LC50 (the source's name); procedure, shortened: as §1
[1] = Cytotoxicity against human COLON cells after 48 hrs by SRB assay; format: functional; settings: for CC50: read-out: LC50 (the source's name); procedure, shortened: as §1
Renal cancer cell line = test: Cytotoxicity against human renal cancer cells after 48 hrs by SRB assay; format: functional; procedure, shortened: as §1
Ovarian carcinoma cell = test: Cytotoxicity against human ovarian cancer cells after 48 hrs by SRB assay; format: functional; procedure, shortened: as §1
Tubulin (Bos taurus) [2] = target: T1, Tubulin (Bos taurus) (UniProt Q6B856+Q862L2+Q862F3); test: Inhibition of [3H]colchicine binding to bovine brain tubulin at 5 uM after 20 mins relative to control
Procedure, shortened: (§2)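 Reaction mixtures held 1 μM tubulin, 5 μM [³H]colchicine and test compound at 5 or 50 μM. Read-out was percent inhibition of colchicine binding.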

Tubulin (Bos taurus) [3] = target: T1, Tubulin (Bos taurus); test: Inhibition of [3H]colchicine binding to bovine brain tubulin at 50 uM after 20 mins relative to control; procedure, shortened: as §2

Structure (SMILES) | GI50 (Leukemia cell) [µM] | TGI (Leukemia cell) [µM] | GI50 (Melanoma cell line) [µM] | TGI (Melanoma cell line) [µM] | CC50 (Melanoma cell line) [µM] | GI50 (NSCLC) [µM] | TGI (NSCLC) [µM] | GI50 (Breast carcinoma cell) [µM] | TGI (Breast carcinoma cell) [µM] | GI50 (Prostatic carcinoma cell) [µM] | GI50 (CNS carcinoma cell) [µM] | TGI (CNS carcinoma cell) [µM] | GI50 [1] [µM] | TGI [1] [µM] | CC50 [1] [µM] | GI50 (Renal cancer cell line) [µM] | TGI (Renal cancer cell line) [µM] | GI50 (Ovarian carcinoma cell) [µM] | LC50 (50% lethal concentration) (Ovarian carcinoma cell) [µM] | TGI (Ovarian carcinoma cell) [µM] | other results
COc1nc2sc(C)cn2c1C=C1C(=O)N(C)c2ccccc21 | 4.35 | 74.2 | 8.08 | 34.2 | 93.4 | 9.5 | 73.2 | 4.82 | 58.2 | 12.6 | 9.82 | 42.4 | 4.05 | 36.3 | 91.1 | 13.1 | 70.5 | 10.5 | 92.8 | 67 | LC50 (NSCLC): 95.1 µM; TGI (Prostatic carcinoma cell): 66.7 µM; CC50 (CNS carcinoma cell): 97.3 µM
O=C1Nc2ccc(O)cc2/C1=C/c1c(-c2ccncc2)nc2sccn12 | 10.1 | 67.6 | 15.8 | 89.4 | 99.1 | 21.2 | 76.8 | 4.43 | 84.2 | 15 | 4.46 | 80.4 | 7.5 | 93 | – | 43 | 90.1 | 33.8 | – | 86.2 | –
COc1cc2c(cc1C)NC(=O)/C2=C/c1c(OC)nc2sc(C)cn12 | – | – | 31.5 | 91.7 | – | 5.25 | 74.9 | 4.57 | 50.9 | 18.8 | 5.7 | 20.4 | 42.9 | 91.7 | – | 5.81 | 58.9 | 7.22 | 91.4 | 47.1 | LC50 (NSCLC): 98 µM; LC50 (concentration killing 50% of cells) (Breast carcinoma cell): 91.4 µM; CC50 (CNS carcinoma cell): 68.3 µM; LC50 (50% lethal concentration) (Renal cancer cell line): 90.6 µM
Cc1nc2sccn2c1-c1nc2sccn2c1C=C1C(=O)Nc2cc(Cl)ccc21 | – | – | – | – | – | – | – | – | – | – | – | – | – | – | – | – | – | – | – | – | inhibition (Tubulin (Bos taurus) [2]): 15%; inhibition (Tubulin (Bos taurus) [3]): 28%
COc1cc2c(c(OC)c1OC)/C(=C\c1c(OC)nc3sc(C)cn13)C(=O)N2 | 5.73 | – | 7.86 | 65.7 | 95.6 | 9.26 | 58.8 | 5.37 | 29.2 | 11.3 | 7.79 | 33.6 | 6.89 | 69.9 | 97.2 | 9.36 | 45 | 13.8 | 93 | 63.2 | LC50 (NSCLC): 99.4 µM; LC50 (concentration killing 50% of cells) (Breast carcinoma cell): 99.3 µM; CC50 (CNS carcinoma cell): 81.4 µM; LC50 (50% lethal concentration) (Renal cancer cell line): 98.2 µM
COc1ccc2c(c1)/C(=C\c1c(OC)nc3sc(C)cn13)C(=O)N2 | 0.43 | – | 3.46 | 67.7 | – | 1.49 | 58.6 | 0.87 | 61.3 | 0.38 | 0.43 | 33.6 | 0.32 | 35.7 | 79.2 | 0.65 | 61.8 | 1.32 | 87.6 | 42.6 | LC50 (NSCLC): 88.9 µM; TGI (Prostatic carcinoma cell): 52.8 µM; CC50 (CNS carcinoma cell): 85.4 µM
O=C1Nc2ccccc2C1=Cc1c(-c2ccncc2)nc2sccn12 | 2.65 | 92 | 3.27 | 78.3 | 92.2 | 8.97 | 82.4 | 5.42 | 67.3 | 1.1 | 1.6 | 49.7 | 0.68 | 63.4 | 94.3 | 14.9 | 73.2 | 2.34 | 91.8 | 61.3 | CC50 (CNS carcinoma cell): 95 µM; LC50 (50% lethal concentration) (Renal cancer cell line): 92.4 µM
COc1ccc2c(c1)/C(=C/c1c(-c3ccncc3)nc3sccn13)C(=O)N2C | 0.35 | 81.8 | 5.97 | 85.3 | – | 0.55 | 82.4 | 0.44 | 80.1 | 0.39 | 0.38 | 63.1 | 0.34 | 78.8 | 93 | 0.5 | 65.5 | 1.14 | 93.2 | 62.4 | LC50 (Leukemia cell): 96.1 µM; TGI (Prostatic carcinoma cell): 68.8 µM
COc1nc2sc(C)cn2c1/C=C1/C(=O)Nc2ccc(O)cc21 | 3.32 | 61.7 | 4.88 | 38.6 | 94 | 7.54 | 72 | 4.57 | 66.2 | 7.59 | 4.76 | 64 | 4.79 | 78.2 | 98.2 | 6.58 | 79.4 | 12.8 | – | 63.5 | TGI (Prostatic carcinoma cell): 96.2 µM
COc1nc2sc(C)cn2c1/C=C1/C(=O)Nc2c1ccc1ccccc21 | 0.34 | 84.8 | 0.52 | 43.3 | 95 | 2.82 | 45.3 | 0.79 | 51.3 | 0.3 | 0.42 | 38.6 | 0.37 | 34.6 | 71.1 | 1.06 | 38.3 | 0.62 | 91.2 | 35.3 | LC50 (NSCLC): 91.4 µM; TGI (Prostatic carcinoma cell): 35.2 µM; CC50 (Prostatic carcinoma cell; read-out: LC50 (the source's name)): 75.9 µM; CC50 (CNS carcinoma cell): 82.9 µM; LC50 (50% lethal concentration) (Renal cancer cell line): 89.6 µM
